Results as given in ChEMBL document CHEMBL1138940, “Design and synthesis of orally efficacious benzimidazoles as melanin-concentrating hormone receptor 1 antagonists” (Bioorg Med Chem Lett, 2006).

What was measured:
[1] = target: Melanin-concentrating hormone receptor 2 (Homo sapiens) (UniProt Q969V1); assay: Binding affinity to human MCHR2 assessed as inhibition of MCH-mediated calcium ion influx by FLIPR assay; format: functional
[2] = target: T1, Melanin-concentrating hormone receptor 1 (Homo sapiens, UniProt Q99705); assay: Binding affinity to human MCHR1 by radioligand binding assay
[3] = target: Melanin-concentrating hormone receptor 1 (Mus musculus) (UniProt Q8JZL2); assay: Inhibition of MCH-ADO binding to mouse brain at 30 mg/kg, po after 6 hrs; format: functional, organism-based; parameters: dose 30 mg/kg
Procedure, shortened: (§1)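 Mouse ex vivo receptor binding after a single 30 mg/kg oral dose: MCH-ADO binding was measured at 6 h and 24 h post-dose and expressed as percent inhibition relative to vehicle controls, mean ± SEM, n = 3.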

Rattus norvegicus = assay: AUC(0-6h) in rat at 10 mg/kg, po; details: in vivo
[4] = target: Melanin-concentrating hormone receptor 1 (Mus musculus) (UniProt Q8JZL2); assay: Inhibition of MCH-ADO binding to mouse brain at 30 mg/kg, po after 24 hrs; format: functional, organism-based; parameters: dose 30 mg/kg; procedure, shortened: as §1
Mus musculus [5] = assay: Inhibition of cumulative food intake in DIO mouse at 30 mg/kg, po after 2 hrs; format: functional
Procedure, shortened: (§2)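 Diet-induced obese mice were fasted 24 h, then given 30 mg/kg orally 1 h before dark onset. Food was returned at dark onset, and cumulative intake was measured at 2, 6 and 24 h. Results are expressed as percent inhibition versus vehicle-treated controls.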

Mus musculus [6] = assay: Inhibition of cumulative food intake in DIO mouse at 30 mg/kg, po after 24 hrs; format: functional; procedure, shortened: as §2
Mus musculus [7] = assay: Inhibition of cumulative food intake in DIO mouse at 30 mg/kg, po after 6 hrs; format: functional; procedure, shortened: as §2
[8] = target: T1, Melanin-concentrating hormone receptor 1; assay: Binding affinity to human MCHR1 assessed as inhibition of MCH-mediated calcium ion influx by FLIPR assay; format: functional
Procedure, shortened: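 Functional antagonism at human MCH-R1: cells expressing hMCH-R1 were read by FLIPR for block of MCH-mediated Ca2+ influx, and the value was reported as Kb.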

T1 sequence (Q99705 whole entry): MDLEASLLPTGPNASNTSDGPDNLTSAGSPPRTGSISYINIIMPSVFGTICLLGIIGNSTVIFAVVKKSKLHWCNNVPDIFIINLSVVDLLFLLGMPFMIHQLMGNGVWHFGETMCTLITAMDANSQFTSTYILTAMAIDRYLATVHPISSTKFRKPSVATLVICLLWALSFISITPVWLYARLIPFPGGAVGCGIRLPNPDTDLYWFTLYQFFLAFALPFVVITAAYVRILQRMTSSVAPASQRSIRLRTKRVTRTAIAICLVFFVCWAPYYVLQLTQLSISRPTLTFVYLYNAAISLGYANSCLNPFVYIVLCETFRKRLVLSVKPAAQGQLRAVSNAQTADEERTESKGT
Chain of Melanin-concentrating hormone receptor 1 (Mus musculus) (Q8JZL2 whole entry): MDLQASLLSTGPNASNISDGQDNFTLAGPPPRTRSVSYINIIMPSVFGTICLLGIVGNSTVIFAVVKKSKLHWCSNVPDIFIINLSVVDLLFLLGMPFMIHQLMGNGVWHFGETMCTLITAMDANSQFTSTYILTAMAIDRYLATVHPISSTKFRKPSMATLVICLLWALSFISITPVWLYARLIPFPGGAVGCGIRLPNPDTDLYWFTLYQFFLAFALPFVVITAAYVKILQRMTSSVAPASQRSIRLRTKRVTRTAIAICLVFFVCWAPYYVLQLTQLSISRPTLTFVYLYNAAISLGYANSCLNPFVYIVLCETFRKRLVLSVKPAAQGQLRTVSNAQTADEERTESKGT
Chain of Melanin-concentrating hormone receptor 2 (Homo sapiens) (Q969V1 whole entry): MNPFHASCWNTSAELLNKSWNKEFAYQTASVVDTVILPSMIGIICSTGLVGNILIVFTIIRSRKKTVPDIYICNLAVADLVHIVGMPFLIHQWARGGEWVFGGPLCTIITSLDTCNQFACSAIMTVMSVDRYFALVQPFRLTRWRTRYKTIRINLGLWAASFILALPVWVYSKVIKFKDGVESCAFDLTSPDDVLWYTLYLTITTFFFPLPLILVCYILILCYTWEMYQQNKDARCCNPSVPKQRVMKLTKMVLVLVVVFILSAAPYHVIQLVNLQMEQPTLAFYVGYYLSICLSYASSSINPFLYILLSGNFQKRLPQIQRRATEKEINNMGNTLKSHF

| SMILES | Activity [1] [µM] | Ki [2] [nM] | also measured |
| --- | --- | --- | --- |
| Cn1cccc1C(=O)N1CCC(=C(c2ccc(-c3cccc(C#N)c3)cc2)c2nc3cc(F)c(C(F)(F)F)cc3[nH]2)CC1 | > 3 | – | – |
| CC(=O)N1CCC(=C(c2ccc(-c3cccc(C#N)c3)cc2)c2nc3cc(F)c(C(F)(F)F)cc3[nH]2)CC1 | > 3 | 31 | inhibition [3]: 48%; AUC (Rattus norvegicus): 5250 ng·h/mL |
| Fc1cc2[nH]c(C(=C3CCN(CC4CC4)CC3)c3ccc(-c4cncnc4)cc3)nc2cc1C(F)(F)F | > 3 | – | – |
| CN(C)S(=O)(=O)N1CCC(=C(c2ccc(-c3cccc(C#N)c3)cc2)c2nc3cc(F)c(C(F)(F)F)cc3[nH]2)CC1 | > 3 | 64 | – |
| N#Cc1ccc(F)c(-c2ccc(C(=C3CCN(CC4CC4)CC3)c3nc4cc(F)c(C(F)(F)F)cc4[nH]3)cc2)c1 | > 3 | – | inhibition [3]: 92%; inhibition [4]: 80% |
| N#Cc1cccc(-c2ccc(C(=C3CCN(Cc4nccs4)CC3)c3nc4cc(C(F)(F)F)c(F)cc4[nH]3)cc2)c1 | > 3 | 45 | – |
| N#Cc1cccc(-c2ccc(C(=C3CCN(CC4CC4)CC3)c3nc4cc(Cl)cc(Cl)c4[nH]3)cc2)c1 | > 3 | 87 | – |
| N#Cc1ccccc1-c1ccc(C(=C2CCN(CC3CC3)CC2)c2nc3cc(C(F)(F)F)c(F)cc3[nH]2)cc1 | > 3 | 464 | – |
| N#Cc1c[nH]c(=O)c(-c2ccc(C(=C3CCN(CC4CC4)CC3)c3nc4cc(C(F)(F)F)c(F)cc4[nH]3)cc2)c1 | – | 99 | – |
| N#Cc1cccc(-c2ccc(C(=C3CCN(CC(N)=O)CC3)c3nc4cc(F)c(C(F)(F)F)cc4[nH]3)cc2)c1 | > 3 | – | – |
| N#Cc1cccc(-c2ccc(C3(c4nc5cc(C(F)(F)F)c(F)cc5[nH]4)CC34CCN(C(=O)N3CCCC3)CC4)cc2)c1 (configuration not stated) | > 3 | – | – |
| N#Cc1cccc(-c2ccc(C(=C3CCNCC3)c3nc4cc(C(F)(F)F)c(F)cc4[nH]3)cc2)c1 | > 3 | 3.6 | – |
| N#Cc1cccc(-c2ccc(C3(c4nc5cc(C(F)(F)F)c(F)cc5[nH]4)CC34CCN(Cc3ccccc3)CC4)cc2)c1 (configuration not stated) | > 3 | – | – |
| N#Cc1ccc(F)c(-c2ccc(C(=C3CCN(CC4CC4)CC3)c3nc4cc(C(F)(F)F)c(F)cc4[nH]3)cc2)c1 | – | 3.9 | AUC (Rattus norvegicus): 3000 ng·h/mL |
| N#Cc1cccc(-c2ccc(C3(c4nc5cc(C(F)(F)F)c(F)cc5[nH]4)CC34CCNCC4)cc2)c1 (configuration not stated) | > 3 | – | – |
| N#CCc1cccc(-c2ccc(C(=C3CCN(CC4CC4)CC3)c3nc4cc(C(F)(F)F)c(F)cc4[nH]3)cc2)c1 | > 3 | 26 | – |
| Oc1ccc(-c2ccc(C(=C3CCN(CC4CC4)CC3)c3nc4cc(F)c(C(F)(F)F)cc4[nH]3)cc2)cn1 | > 3 | 174 | – |
| CS(=O)(=O)c1cccc(-c2ccc(C(=C3CCN(CC4CC4)CC3)c3nc4cc(F)c(C(F)(F)F)cc4[nH]3)cc2)c1 | > 3 | – | – |
| CC(C)S(=O)(=O)N1CCC(=C(c2ccc(-c3cccc(C#N)c3)cc2)c2nc3cc(F)c(C(F)(F)F)cc3[nH]2)CC1 | > 3 | – | – |
| N#Cc1cccc(-c2ccc(C(=C3CCN(CC4CC4)CC3)c3nc4cc(F)c(F)cc4[nH]3)cc2)c1 | > 3 | 52 | – |
| N#Cc1cccc(-c2ccc(C(=C3CCN(C(=O)c4cccs4)CC3)c3nc4cc(C(F)(F)F)c(F)cc4[nH]3)cc2)c1 | > 3 | – | – |

| SMILES | Activity [1] [µM] | Ki [2] [nM] | also measured |
| --- | --- | --- | --- |
| N#Cc1cccc(-c2ccc(C3(c4nc5cc(C(F)(F)F)c(F)cc5[nH]4)CC34CCN(CC3CC3)CC4)cc2)c1 (configuration not stated) | > 3 | – | inhibition [3]: 74% |
| CCN(CC)CCN1CCC2(CC1)CC2(c1ccc(-c2cccc(C#N)c2)cc1)c1nc2cc(F)c(C(F)(F)F)cc2[nH]1 (configuration not stated) | > 3 | 15 | – |
| CN(C)C(=O)N1CCC2(CC1)CC2(c1ccc(-c2cccc(C#N)c2)cc1)c1nc2cc(F)c(C(F)(F)F)cc2[nH]1 (configuration not stated) | > 3 | 32 | – |
| NC(=O)c1cccc(-c2ccc(C(=C3CCN(CC4CC4)CC3)c3nc4cc(C(F)(F)F)c(F)cc4[nH]3)cc2)c1 | – | 77 | – |
| N#Cc1cccc(-c2ccc(C(=C3CCN(CC(N)=O)CC3)c3nc4cc(C(F)(F)F)c(F)cc4[nH]3)cc2)c1 | – | 15.5 | – |
| N#Cc1cccc(-c2ccc(C(=C3CCN(CC4CC4)CC3)c3nc4cc(C(F)(F)F)c(F)cc4[nH]3)cc2)c1 | > 3 | – | inhibition [3]: 96%; inhibition [4]: 84%; inhibition in vivo at 30 mg/kg (Mus musculus [5]): 31%; inhibition in vivo at 30 mg/kg (Mus musculus [6]): 18.6%; inhibition in vivo at 30 mg/kg (Mus musculus [7]): 32.6% |
| N#Cc1cccc(-c2ccc(C(=C3CCN(CC4CC4)CC3)c3nc4cc(Cl)c(Cl)cc4[nH]3)cc2)c1 | > 3 | 15 | Kb [8]: 70 nM; inhibition [3]: 68%; inhibition [4]: 54%; AUC (Rattus norvegicus): 6640 ng·h/mL; inhibition in vivo at 30 mg/kg (Mus musculus [5]): 37.4%; inhibition in vivo at 30 mg/kg (Mus musculus [6]): 26.8%; inhibition in vivo at 30 mg/kg (Mus musculus [7]): 41.8% |
| CS(=O)(=O)N1CCC(=C(c2ccc(-c3cccc(C#N)c3)cc2)c2nc3cc(F)c(C(F)(F)F)cc3[nH]2)CC1 | > 3 | 71.4 | – |
| CCN(CC)C(=O)N1CCC(=C(c2ccc(-c3cccc(C#N)c3)cc2)c2nc3cc(F)c(C(F)(F)F)cc3[nH]2)CC1 | > 3 | 22 | – |
| CN(C)C(=O)N1CCC(=C(c2ccc(-c3cccc(C#N)c3)cc2)c2nc3cc(F)c(C(F)(F)F)cc3[nH]2)CC1 | > 3 | 37 | inhibition [3]: 50%; AUC (Rattus norvegicus): 1290 ng·h/mL |
| N#Cc1cccc(-c2ccc(C(=C3CCN(CC4CC4)CC3)c3nc4cc(C#N)ccc4[nH]3)cc2)c1 | > 3 | – | – |
| N#Cc1cccc(-c2ccc(C(=C3CCN(CCO)CC3)c3nc4cc(C(F)(F)F)c(F)cc4[nH]3)cc2)c1 | – | 7.2 | – |
| N#Cc1cncc(-c2ccc(C(=C3CCN(CC4CC4)CC3)c3nc4cc(C(F)(F)F)c(F)cc4[nH]3)cc2)c1 | > 3 | 10.3 | – |
| CC(C)S(=O)(=O)N1CCC2(CC1)CC2(c1ccc(-c2cccc(C#N)c2)cc1)c1nc2cc(F)c(C(F)(F)F)cc2[nH]1 (configuration not stated) | > 3 | 67 | – |
| CCN(CC)C(=O)N1CCC2(CC1)CC2(c1ccc(-c2cccc(C#N)c2)cc1)c1nc2cc(F)c(C(F)(F)F)cc2[nH]1 (configuration not stated) | > 3 | 221 | – |
| Cn1cccc1C(=O)N1CCC(=C(c2ccc(-c3cccc(C#N)c3)cc2)c2nc3cc(C(F)(F)F)c(F)cc3[nH]2)CC1 | – | 10.1 | – |
| N#Cc1cccc(-c2ccc(C(=C3CCN(C(=O)C4CC4)CC3)c3nc4cc(C(F)(F)F)c(F)cc4[nH]3)cc2)c1 | > 3 | 31 | – |
| N#Cc1cnc(O)c(-c2ccc(C(=C3CCN(CC4CC4)CC3)c3nc4cc(F)c(C(F)(F)F)cc4[nH]3)cc2)c1 | > 3 | – | – |
| NC(=O)c1cccc(-c2ccc(C(=C3CCN(CC4CC4)CC3)c3nc4cc(F)c(C(F)(F)F)cc4[nH]3)cc2)c1 | > 3 | – | – |
| N#Cc1cccc(-c2ccc(C3(c4nc5cc(F)c(C(F)(F)F)cc5[nH]4)CC34CCN(CC(=O)O)CC4)cc2)c1 (configuration not stated) | > 3 | 41 | – |
| N#Cc1cccc(-c2ccc(C(=C3CCN(CCO)CC3)c3nc4cc(F)c(C(F)(F)F)cc4[nH]3)cc2)c1 | > 3 | – | – |
